In test [1] the target is T1, NmeIPMSR32Q (Neisseria meningitidis serogroup B, UniProt Q9JZG1, R32Q).
T1 sequence (Q9JZG1 1-517 R32Q): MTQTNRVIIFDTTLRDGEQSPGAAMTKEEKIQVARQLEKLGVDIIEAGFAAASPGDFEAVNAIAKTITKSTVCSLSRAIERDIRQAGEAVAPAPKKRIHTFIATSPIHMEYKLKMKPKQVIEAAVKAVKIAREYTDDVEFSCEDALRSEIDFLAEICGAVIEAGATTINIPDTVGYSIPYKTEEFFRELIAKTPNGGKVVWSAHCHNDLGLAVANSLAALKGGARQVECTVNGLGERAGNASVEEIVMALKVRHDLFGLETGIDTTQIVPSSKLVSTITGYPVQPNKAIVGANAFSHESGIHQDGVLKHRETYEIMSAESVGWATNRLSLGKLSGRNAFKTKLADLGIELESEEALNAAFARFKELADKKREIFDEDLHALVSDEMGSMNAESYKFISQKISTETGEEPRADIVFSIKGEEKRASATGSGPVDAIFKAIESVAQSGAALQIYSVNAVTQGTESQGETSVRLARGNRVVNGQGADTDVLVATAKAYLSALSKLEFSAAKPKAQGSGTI
Description: Leu inhibition assay. In kind it is biochemical.

In test [2] the target is T2, NmeIPMSR470Q (Neisseria meningitidis serogroup B, UniProt Q9JZG1, R470Q).
T2 sequence (Q9JZG1 1-517 R470Q): T1 sequence (Q9JZG1 1-517 R32Q) with Q32R, R470Q
As to the kind of experiment: Leu inhibition assay. The format is biochemical.

Test [3] addresses T3, NmeIPMS (Neisseria meningitidis serogroup B, UniProt Q9JZG1).
T3 sequence (Q9JZG1 1-517): T1 sequence (Q9JZG1 1-517 R32Q) with Q32R
Description: waterLOGSY NMR Leu binding assay. In outline:
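Leu titrated at 0, 50, 150, 250, 500 and 750 μM in 10 mM HEPES pH 8.0, 3 mM MgCl₂, 3 mM KCl, 10% D₂O. Each sample recorded first without enzyme, then with 10 μM untagged enzyme. ¹H spectra at 600 MHz, 25 °C, without a water flipback pulse. KD fitted from the isotherm of corrected waterLOGSY intensity change against ligand concentration.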

Test [4] concerns the target T4, NmeIPMSR32Q^hetero (Neisseria meningitidis serogroup B, UniProt Q9JZG1, R32Q).
T4 sequence (Q9JZG1 1-517 R32Q): T1 sequence (Q9JZG1 1-517 R32Q)
T4 sequence (Q9JZG1 1-517): T1 sequence (Q9JZG1 1-517 R32Q) with Q32R
As to the kind of experiment: waterLOGSY NMR Leu binding assay.

In test [5] the target is T1, NmeIPMSR32Q. Description: waterLOGSY NMR Leu binding assay.
The target in test [6] is T5, NmeIPMSR470Q^hetero (Neisseria meningitidis serogroup B, UniProt Q9JZG1, R470Q).
T5 sequence (Q9JZG1 1-517 R470Q): T1 sequence (Q9JZG1 1-517 R32Q) with Q32R, R470Q
T5 sequence (Q9JZG1 1-517): T1 sequence (Q9JZG1 1-517 R32Q) with Q32R
Description: waterLOGSY NMR Leu binding assay.

The target in test [7] is T2, NmeIPMSR470Q. As to the kind of experiment: waterLOGSY NMR Leu binding assay.
Test [8] deals with T1, NmeIPMSR32Q. Description: DTP-coupled kinetic assay. The format is biochemical. Conditions: homodimer R32Q, apparent Km. In outline:
(§1)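 E. coli BL21(DE3)-expressed enzyme, TEV-cleaved and SEC-purified; variant homodimers taken as the StrepTrap flow-through. CoA release monitored with DTP at 324 nm (ε = 1.98 × 10⁴ l × M⁻¹ cm⁻¹), 25 °C. Mix: 100 μM DTP, 20 mM KCl, 20 mM MgCl₂, 3.0 × 10⁻² μM enzyme, 50 mM HEPES pH 7.5, started with α-KIV. One substrate held at 300 μM, the other varied.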

Test [9] concerns the target T2, NmeIPMSR470Q. Description: DTP-coupled kinetic assay. In kind it is biochemical. The settings on record: homodimer R470Q, apparent Km. In outline:
as §1

The target in test [10] is T3, NmeIPMS. As to the kind of experiment: DTP-coupled kinetic assay. The format is biochemical. The settings on record: read-out: Km^KIV; WT NmeIPMS; apparent Km; AcCoA fixed at 300 μM; 25 °C, pH 7.5. In outline: as §1
Setting [11] is: read-out: Km^AcCoA, α-KIV fixed at 300 μM.
Where [12] appears, read: read-out: Km^KIV, AcCoA fixed at 300 μM.

Each structure is given as a SMILES string. Residue numbers refer to the chain shown, from its start. Where two headings read alike, the source gives them in different places.

For the molecule `CC(C)C[C@H](N)C(=O)O` [Leu, leucine], the Ki in test [1] and in test [2] was more than 100 µM each time. Also, the dissociation constant (Kd) in [3] came to 376 ± 48 µM; in [4], 324 ± 65 µM; in test [5] it was 352 ± 37 µM; in test [6], 370 ± 55 µM; in test [7], 386 ± 72 µM.
Turning to `CC(=O)SCCNC(=O)CCNC(=O)[C@H](O)C(C)(C)COP(=O)(O)OP(=O)(O)OC[C@H]1O[C@@H](n2cnc3c(N)ncnc32)[C@H](O)[C@@H]1OP(=O)(O)O` [AcCoA, acetyl-coenzyme A], the Km was determined as 40 ± 5 µM in test [8] (setting [11]) and 48 ± 3 µM in [9] (setting [11]).
For `CC(C)C(=O)C(=O)O` [KIV, α-ketoisovalerate], the figures for the Km in test [10], in test [8] (setting [12]) and in test [9] (setting [12]) were 37 ± 5 µM, 47 ± 3 µM and 53 ± 6 µM, respectively.

These data come from article PMC9860122 (The Journal of Biological Chemistry, 2022).
